Assay results reported in ChEMBL document CHEMBL1142420, “Synthesis and DNA-cleaving activity of lactenediynes conjugated with DNA-complexing moieties” (2008).

What was measured:
Assay type in all cases: functional
[1] = test system: SF-295; experiment: Cytotoxicity against human SF295 cells after 48 hrs by SRB assay; details: SF-295, 48 h
Summary of the method: (§1)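 Run at NCI: cell lines exposed 48 h to a range of concentrations, with untreated controls under identical conditions. Growth measured by sulforhodamine B staining with colorimetric read-out. Percent growth computed from test, time-zero and control absorbances. GI50, TGI and LC50 read from PG versus log10 molar concentration as the concentrations giving PG = 50, 0 and -50.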

[2] = test system: OVCAR-8; experiment: Cytotoxicity against human OVCAR8 cells after 48 hrs by SRB assay; details: OVCAR-8, 48 h; summary of the method: as §1
[3] = test system: A549; experiment: Cytotoxicity against human A549 cells after 48 hrs by SRB assay; details: A549, 48 h; summary of the method: as §1
[4] = test system: IGROV-1; experiment: Cytotoxicity against human IGROV1 cells after 48 hrs by SRB assay; details: IGROV-1, 48 h; summary of the method: as §1
[5] = test system: TK-10; experiment: Cytotoxicity against human TK10 cells after 48 hrs by SRB assay; details: TK-10, 48 h; summary of the method: as §1
[6] = test system: NCI-H322M; experiment: Cytotoxicity against human NCI-H322M cells after 48 hrs by SRB assay; summary of the method: as §1
[7] = test system: UO-31; experiment: Cytotoxicity against human UO31 cells after 48 hrs by SRB assay; details: UO-31, 48 h; summary of the method: as §1
[8] = test system: OVCAR-4; experiment: Cytotoxicity against human OVCAR4 cells after 48 hrs by SRB assay; details: OVCAR-4, 48 h; summary of the method: as §1
[9] = test system: NCI-H23; experiment: Cytotoxicity against human NCI-H23 cells after 48 hrs by SRB assay; details: NCI-H23, 48 h, read-out: Log LC50 (the source's name) (converted)
Summary of the method: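 Run at NCI: cells exposed 48 h to a range of concentrations, with untreated controls under identical conditions. Growth measured by sulforhodamine B staining with colorimetric read-out. Percent growth (PG) calculated from absorbance at 48 h with drug, at time zero, and at 48 h without drug. Log molar concentration plotted against PG; GI50 at PG = 50, TGI at PG = 0, LC50 at PG = −50.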

[10] = test system: DU-145; experiment: Cytotoxicity against human DU145 cells after 48 hrs by SRB assay; details: DU-145, 48 h; summary of the method: as §1
[11] = test system: SW-620; experiment: Cytotoxicity against human SW620 cells after 48 hrs by SRB assay; details: SW-620, 48 h; summary of the method: as §1
[12] = test system: UACC-62; experiment: Cytotoxicity against human UACC62 cells after 48 hrs by SRB assay; details: UACC-62, 48 h; summary of the method: as §1
[13] = test system: RPMI-8226; experiment: Cytotoxicity against human RPMI8226 cells after 48 hrs by SRB assay; details: RPMI-8226, 48 h; summary of the method: as §1
[14] = test system: MDA-MB-435; experiment: Cytotoxicity against human MDA-MB-435 cells after 48 hrs by SRB assay; details: MDA-MB-435, 48 h; summary of the method: as §1
[15] = test system: SK-OV-3; experiment: Cytotoxicity against human SKOV3 cells after 48 hrs by SRB assay; details: SK-OV-3, 48 h; summary of the method: as §1
[16] = test system: NCI/ADR-RES; experiment: Cytotoxicity against human NCI/ADR-RES cells after 48 hrs by SRB assay; summary of the method: as §1
[17] = test system: BT-549; experiment: Cytotoxicity against human BT549 cells after 48 hrs by SRB assay; details: BT-549, 48 h; summary of the method: as §1
[18] = test system: MOLT-4; experiment: Cytotoxicity against human MOLT4 cells after 48 hrs by SRB assay; details: MOLT-4, 48 h; summary of the method: as §1
[19] = test system: EKVX; experiment: Cytotoxicity against human EKVX cells after 48 hrs by SRB assay; summary of the method: as §1
[20] = test system: SNB-75; experiment: Cytotoxicity against human SNB75 cells after 48 hrs by SRB assay; details: SNB-75, 48 h; summary of the method: as §1
[21] = test system: COLO 205; experiment: Cytotoxicity against human COLO205 cells after 48 hrs by SRB assay; details: COLO 205, 48 h; summary of the method: as §1
[22] = test system: U-251; experiment: Cytotoxicity against human U251 cells after 48 hrs by SRB assay; details: U-251, 48 h; summary of the method: as §1
[23] = test system: HCC 2998; experiment: Cytotoxicity against human HCC2998 cells after 48 hrs by SRB assay; details: HCC 2998, 48 h; summary of the method: as §1
[24] = test system: NCI-H460; experiment: Cytotoxicity against human NCI-H460 cells after 48 hrs by SRB assay; details: NCI-H460, 48 h; summary of the method: as §1
[25] = test system: M14; experiment: Cytotoxicity against human M14 cells after 48 hrs by SRB assay; details: M14, 48 h; summary of the method: as §1
[26] = test system: SK-MEL-28; experiment: Cytotoxicity against human SK-MEL-28 cells after 48 hrs by SRB assay; details: SK-MEL-28, 48 h; summary of the method: as §1
[27] = test system: OVCAR-3; experiment: Cytotoxicity against human OVCAR-3 cells after 48 hrs by SRB assay; details: OVCAR-3, 48 h; summary of the method: as §1
[28] = test system: ACHN; experiment: Cytotoxicity against human ACHN cells after 48 hrs by SRB assay; summary of the method: as §1
[29] = test system: A498; experiment: Cytotoxicity against human A498 cells after 48 hrs by SRB assay; details: A498, 48 h; summary of the method: as §1
[30] = test system: RXF 393; experiment: Cytotoxicity against human […] cells after 48 hrs by SRB assay; details: RXF 393, 48 h; summary of the method: as §1
[31] = read-out: Log LC50 (the source's name) (converted)

CC(=O)O[C@@H]1C#C/C=C\C#CC[C@H]2C(=O)N(C(=O)OC(C)(C)C)[C@H]12
GI50 [1]: 30.9 µM | CC50 [1, 31]: > 100 µM | TGI ([1]; read-out: Log TGI (converted)): > 100 µM | GI50 [2]: 14.5 µM | CC50 [2, 31]: > 100 µM | TGI ([2]; read-out: Log TGI (converted)): 89.1 µM | GI50 [3]: 28.2 µM | CC50 [3, 31]: > 100 µM | TGI ([3]; read-out: Log TGI (converted)): > 100 µM | GI50 [4]: 19.5 µM | CC50 [4, 31]: > 100 µM | TGI ([4]; read-out: Log TGI (converted)): > 100 µM | GI50 [5]: 35.5 µM | CC50 [5, 31]: > 100 µM | TGI ([5]; read-out: Log TGI (converted)): > 100 µM | GI50 [6]: > 100 µM | CC50 [6, 31]: > 100 µM | TGI ([6]; read-out: Log TGI (converted)): > 100 µM | GI50 [7]: 5.89 µM | CC50 [7, 31]: > 100 µM | TGI ([7]; read-out: Log TGI (converted)): > 100 µM | GI50 [8]: > 100 µM | CC50 [8, 31]: > 100 µM | TGI ([8]; read-out: Log TGI (converted)): > 100 µM | CC50 [9]: > 100 µM | GI50 [10]: 16.2 µM | CC50 [10, 31]: > 100 µM | TGI ([10]; read-out: Log TGI (converted)): 56.2 µM | GI50 [11]: 13.5 µM | CC50 [11, 31]: > 100 µM | TGI ([11]; read-out: Log TGI (converted)): > 100 µM | GI50 [12]: 21.4 µM | CC50 [12, 31]: > 100 µM | TGI ([12]; read-out: Log TGI (converted)): > 100 µM | GI50 [13]: 17.8 µM | CC50 [13, 31]: > 100 µM | TGI ([13]; read-out: Log TGI (converted)): > 100 µM | GI50 [14]: > 100 µM | CC50 [14, 31]: > 100 µM | TGI ([14]; read-out: Log TGI (converted)): > 100 µM | GI50 [15]: 87.1 µM | CC50 [15, 31]: > 100 µM | TGI ([15]; read-out: Log TGI (converted)): > 100 µM | GI50 [16]: 28.8 µM | CC50 [16, 31]: > 100 µM | TGI ([16]; read-out: Log TGI (converted)): > 100 µM | GI50 [17]: 24.5 µM | CC50 [17, 31]: > 100 µM | TGI ([17]; read-out: Log TGI (converted)): > 100 µM | GI50 [18]: 0.407 µM | CC50 [18, 31]: > 100 µM | TGI ([18]; read-out: Log TGI (converted)): > 100 µM | GI50 [19]: > 100 µM | CC50 [19, 31]: > 100 µM | TGI ([19]; read-out: Log TGI (converted)): > 100 µM | GI50 [20]: 38 µM | CC50 [20, 31]: > 100 µM | TGI ([20]; read-out: Log TGI (converted)): > 100 µM | GI50 [21]: 39.8 µM | CC50 [21, 31]: > 100 µM | TGI ([21]; read-out: Log TGI (converted)): > 100 µM | GI50 [22]: 16.2 µM | CC50 [22, 31]: > 100 µM | TGI ([22]; read-out: Log TGI (converted)): > 100 µM | GI50 [23]: 34.7 µM | CC50 [23, 31]: > 100 µM | TGI ([23]; read-out: Log TGI (converted)): > 100 µM | GI50 [24]: 0.0933 µM | CC50 [24, 31]: > 100 µM | TGI ([24]; read-out: Log TGI (converted)): > 100 µM | GI50 [25]: 39.8 µM | CC50 [25, 31]: > 100 µM | TGI ([25]; read-out: Log TGI (converted)): > 100 µM | GI50 [26]: 87.1 µM | CC50 [26, 31]: > 100 µM | TGI ([26]; read-out: Log TGI (converted)): > 100 µM | GI50 [27]: 61.7 µM | CC50 [27, 31]: > 100 µM | TGI ([27]; read-out: Log TGI (converted)): > 100 µM | GI50 [28]: 2.63 µM | CC50 [28, 31]: > 100 µM | TGI ([28]; read-out: Log TGI (converted)): 25.7 µM | GI50 [29]: 17 µM | CC50 [29, 31]: > 100 µM | TGI ([29]; read-out: Log TGI (converted)): 97.7 µM | GI50 [30]: 20.4 µM | CC50 [30, 31]: > 100 µM | TGI ([30]; read-out: Log TGI (converted)): 69.2 µM
